Data reported in ChEMBL document CHEMBL1138065, “Novel selective inhibitors of neutral endopeptidase for the treatment of female sexual arousal disorder. Synthesis and activity of functionalized glutaramides” (J Med Chem, 2006).
pIC50: −log10 of the molar value.

What was measured:
[1] = Lipophilicity, LogD at pH 7.4; assay type: physicochemical; settings: buffer
Procedure, shortened: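 Partition measured between 1-octanol and water at pH 7.4.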

[2] = Half life in male rat at 1 mg/kg, iv and po; assay type: ADME, organism-based; design: dose 1 mg/kg, route oral; settings: in vivo
Procedure, shortened: (§1)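 Jugular-vein-cannulated rats got 1 mg/kg iv (tail vein) or po (gavage). Blood (0.2 mL) was drawn via the catheter into heparin tubes up to 24 h post-dose. Plasma was acidified with phosphoric acid and frozen, then extracted on C18 cartridges. Samples were quantified by LC-MS-MS with positive-ion MRM. Values are mean ± SD of three animals.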

[3] = Stability in human liver microsome at 1 uM in presence of 0.5 uM CYP; assay type: ADME; settings: liver microsomes, read-out: Stability
Procedure, shortened: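 Substrate disappearance in human liver microsomes, 1 µM compound, 0.5 µM CYP.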

[4] = Oral bioavailability in male rat at 1 mg/kg, iv and po; assay type: ADME, organism-based; settings: in vivo; procedure, shortened: as §1
[5] = Tmax in male rat at 1 mg/kg, iv and po; assay type: ADME, organism-based; design: dose 1 mg/kg, route oral; settings: in vivo; procedure, shortened: as §1
[6] = Percent of unbound ligand in male rat at 1 mg/kg, iv and po; assay type: ADME, organism-based; design: dose 1 mg/kg, route oral; settings: in vivo
Procedure, shortened: (§2)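 Fraction unbound in rat plasma was measured at 1 µg/mL by equilibrium dialysis against isotonic Krebs-Ringer bicarbonate buffer, pH 7.4.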

[7] = Apparent permeability from basolateral to apical side of the Caco-2 cell membrane at pH 7.4 at 25 uM; assay type: ADME, cell-based; settings: human, Caco-2, pH 7.4
[8] = system: Rattus norvegicus; experiment: Volume of distribution in male rat at 1 mg/kg, iv and po; assay type: ADME, organism-based; design: dose 1 mg/kg, route oral; settings: in vivo; procedure, shortened: as §1
[9] = molecular target: T1, Endothelin-converting enzyme 1 (Homo sapiens, UniProt P42892); experiment: Inhibition of human ECE1
T1 sequence (P42892 whole entry): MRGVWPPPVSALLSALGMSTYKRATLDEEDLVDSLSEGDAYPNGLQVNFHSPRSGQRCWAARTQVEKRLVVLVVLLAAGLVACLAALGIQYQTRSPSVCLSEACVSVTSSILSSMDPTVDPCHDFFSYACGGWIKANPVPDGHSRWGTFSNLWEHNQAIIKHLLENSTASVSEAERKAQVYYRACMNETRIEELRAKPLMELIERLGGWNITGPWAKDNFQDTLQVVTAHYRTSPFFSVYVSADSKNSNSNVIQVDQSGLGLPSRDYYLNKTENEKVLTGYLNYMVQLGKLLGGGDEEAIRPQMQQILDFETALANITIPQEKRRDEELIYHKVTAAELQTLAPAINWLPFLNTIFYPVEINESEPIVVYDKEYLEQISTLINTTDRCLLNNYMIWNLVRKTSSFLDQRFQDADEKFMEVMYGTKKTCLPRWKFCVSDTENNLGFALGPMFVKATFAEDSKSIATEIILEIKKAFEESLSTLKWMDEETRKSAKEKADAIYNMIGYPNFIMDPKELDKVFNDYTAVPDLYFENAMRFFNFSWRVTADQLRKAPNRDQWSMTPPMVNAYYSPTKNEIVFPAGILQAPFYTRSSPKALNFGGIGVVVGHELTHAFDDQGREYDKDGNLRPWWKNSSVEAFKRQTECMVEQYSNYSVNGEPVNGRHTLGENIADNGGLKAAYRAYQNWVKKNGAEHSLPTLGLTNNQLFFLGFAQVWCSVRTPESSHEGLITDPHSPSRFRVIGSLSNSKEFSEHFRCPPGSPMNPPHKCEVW
Procedure, shortened: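 Enzyme: recombinant human ECE-1 extracellular domain (aa 73-753), taken from the media of transiently transfected CHO cells. Assay in 100 mM HEPES-KOH pH 7.0/1% DMSO with 1 µM big ET-1, 1 h at 37 °C. Stopped with an equal volume of 10 mM EDTA. ET-1 formed was read by ELISA, with enzyme diluted to give OD ≈1.0. Inhibitors were tested at a range of concentrations as % inhibition.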

[10] = Stability in rat liver microsome; assay type: ADME; settings: liver microsomes, read-out: Stability
[11] = Apparent permeability from apical to basolateral side of the Caco-2 cell membrane at pH 7.4 at 25 uM; assay type: ADME, cell-based; settings: human, Caco-2, pH 7.4
[12] = Cmax in male rat at 1 mg/kg, iv and po; assay type: ADME, organism-based; design: dose 1 mg/kg, route oral; settings: in vivo; procedure, shortened: as §1
[13] = Percent of unbound ligand in female rat at 1 mg/kg, iv and po; assay type: ADME, organism-based; design: dose 1 mg/kg, route oral; settings: in vivo; procedure, shortened: as §2
[14] = system: Rattus norvegicus; experiment: Volume of distribution in female rat at 1 mg/kg, iv and po; assay type: ADME, organism-based; design: dose 1 mg/kg, route oral; settings: in vivo; procedure, shortened: as §1
[15] = Oral bioavailability in female rat at 1 mg/kg, iv and po; assay type: ADME, organism-based; settings: in vivo; procedure, shortened: as §1
[16] = Tmax in female rat at 1 mg/kg, iv and po; assay type: ADME, organism-based; design: dose 1 mg/kg, route oral; settings: in vivo; procedure, shortened: as §1
[17] = Cmax in female rat at 1 mg/kg, iv and po; assay type: ADME, organism-based; design: dose 1 mg/kg, route oral; settings: in vivo; procedure, shortened: as §1
[18] = molecular target: T2, Neprilysin (Rattus norvegicus, UniProt P07861); experiment: Inhibition of rat NEP
T2 sequence (P07861 whole entry): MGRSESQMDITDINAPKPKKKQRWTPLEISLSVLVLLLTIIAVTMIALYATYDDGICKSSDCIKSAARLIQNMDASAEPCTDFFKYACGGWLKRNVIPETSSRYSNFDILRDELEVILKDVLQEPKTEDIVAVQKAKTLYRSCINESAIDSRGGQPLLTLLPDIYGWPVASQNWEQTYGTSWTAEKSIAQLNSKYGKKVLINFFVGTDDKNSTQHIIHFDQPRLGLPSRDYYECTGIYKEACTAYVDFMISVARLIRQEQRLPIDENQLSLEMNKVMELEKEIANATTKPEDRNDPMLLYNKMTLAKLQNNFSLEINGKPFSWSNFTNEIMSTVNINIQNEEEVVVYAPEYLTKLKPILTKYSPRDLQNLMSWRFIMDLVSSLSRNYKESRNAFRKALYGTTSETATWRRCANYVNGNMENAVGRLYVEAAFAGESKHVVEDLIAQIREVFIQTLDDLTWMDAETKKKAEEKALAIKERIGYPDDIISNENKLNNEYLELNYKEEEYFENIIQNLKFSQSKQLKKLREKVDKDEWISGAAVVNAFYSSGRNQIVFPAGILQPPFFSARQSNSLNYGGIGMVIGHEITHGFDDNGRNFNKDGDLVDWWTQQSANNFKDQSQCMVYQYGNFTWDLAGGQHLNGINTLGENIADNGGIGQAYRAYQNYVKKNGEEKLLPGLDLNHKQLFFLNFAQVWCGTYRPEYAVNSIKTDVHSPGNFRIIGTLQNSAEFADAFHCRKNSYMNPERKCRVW
Procedure, shortened: (§3)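 Fluorogenic substrate o-aminobenzoyl-D-Arg-Arg-Leu-ethylenediamine-2,4-dinitrophenyl in 50 mM Tris·Cl pH 7.4 (inhibitor dilutions with 4% DMSO). Enzyme was diluted to ≤10% conversion; incubation 1 h at 37 °C, stopped with phosphoramidon. 10-point half-log dilution series, duplicate points.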

[19] = molecular target: T3, Neprilysin (Oryctolagus cuniculus, UniProt P08049); experiment: Inhibition of rabbit NEP; procedure, shortened: as §3
T3 sequence (P08049 whole entry): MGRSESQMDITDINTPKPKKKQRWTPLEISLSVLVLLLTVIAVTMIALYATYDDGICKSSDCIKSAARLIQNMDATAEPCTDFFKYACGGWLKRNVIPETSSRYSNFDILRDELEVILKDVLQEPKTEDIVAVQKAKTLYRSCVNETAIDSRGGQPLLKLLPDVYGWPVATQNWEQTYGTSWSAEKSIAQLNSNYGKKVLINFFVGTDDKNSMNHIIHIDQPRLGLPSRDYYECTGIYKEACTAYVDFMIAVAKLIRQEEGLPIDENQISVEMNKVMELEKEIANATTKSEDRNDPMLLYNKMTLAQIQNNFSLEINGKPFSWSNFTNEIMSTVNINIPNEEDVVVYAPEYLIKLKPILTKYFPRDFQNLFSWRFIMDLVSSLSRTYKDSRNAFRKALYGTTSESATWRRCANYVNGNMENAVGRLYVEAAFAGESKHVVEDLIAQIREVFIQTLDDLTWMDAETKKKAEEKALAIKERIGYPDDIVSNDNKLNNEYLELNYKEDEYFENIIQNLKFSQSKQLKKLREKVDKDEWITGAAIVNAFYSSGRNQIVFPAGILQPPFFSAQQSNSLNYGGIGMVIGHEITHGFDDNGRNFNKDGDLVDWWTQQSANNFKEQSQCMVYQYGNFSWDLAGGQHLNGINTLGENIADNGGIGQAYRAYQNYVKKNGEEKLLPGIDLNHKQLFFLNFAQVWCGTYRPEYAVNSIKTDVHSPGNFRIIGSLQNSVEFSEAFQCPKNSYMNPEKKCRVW

[20] = Half life in female rat at 1 mg/kg, iv and po; assay type: ADME, organism-based; design: dose 1 mg/kg, route oral; settings: in vivo; procedure, shortened: as §1

SMILES	logD [1]	half-life [2] [h]	half-life at 1 µM [3] [h]	bioavailability [4] [%]	Tmax [5] [h]	Papp B→A at 25 µM [7] [×10⁻⁶ cm/s]	Vdss [8] [L/kg]	pIC50 [9]	Papp A→B at 25 µM [11] [×10⁻⁶ cm/s]	Cmax [12] [ng/mL]	other results
CCCC(CC1(C(=O)Nc2nnc(CC)s2)CCCC1)C(=O)O (racemic)	0.5										
CCC[C@H](CC1(C(=O)NC2(CO)Cc3ccccc3C2)CCCC1)C(=O)O		1.5	1.03	144	0.25	10	4.7	< 5.52	6	233	Fu [6]: 24.3%; half-life [10]: > 2 h
CCC[C@@H](CC1(C(=O)Nc2nnc(CC)s2)CCCC1)C(=O)O								< 5.52			
CCCC(CC1(C(=O)NC2(CO)Cc3ccccc3C2)CCCC1)C(=O)O (racemic)	1.1	2		108	0.25		3.9			311	
CCCC(CC1(C(=O)Nc2nnc(C)s2)CCCC1)C(=O)O (racemic)	0.1										
CCC[C@@H](CC1(C(=O)NC2(CO)Cc3ccccc3C2)CCCC1)C(=O)O								< 5.52			
CCC[C@H](CC1(C(=O)Nc2nnc(C)s2)CCCC1)C(=O)O			> 2			2		< 5.52	< 1		
CCC[C@H](CC1(C(=O)Nc2nnc(CC)s2)CCCC1)C(=O)O		1.7	> 2	103	1	14	0.4	< 5.52	9	1180	Fu [13]: 13%; Vdss [14]: 0.9 L/kg; bioavailability [15]: 131%; Fu [6]: 10.6%; Tmax [16]: 1 h; Cmax [17]: 1460 ng/mL; half-life [10]: > 2 h; pIC50 [18]: 7.84; pIC50 [19]: 7.99; half-life [20]: 2.1 h
